M1 ag: M1 muscarinic receptor agonists, primary screen, CHO-M1 cells, Fluo-4 calcium, agonist mode; Muscarinic acetylcholine receptor M1; Fluo-4 calcium fluorescence; stronger effect = higher value; B-score at 10 µM; actives 3% (n = 64,000); AID 626, 2007;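 active means fluorescence rise, raw or as B-score row- and column-corrected plate score, outside the 99.7% band of its plate's samples, either direction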
D1 mod: D1 CRE-luciferase signal change, two-sided – cell-based, HEK293 D1, dopamine EC30, D1 allosteric modulator project, primary screen; dopamine EC30 potentiation; actives deviate in either direction; D(1A) dopamine receptor (Homo sapiens), P21728; actives 5.9% (n = 58,000); B-score at 10 µM;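 active means luminescence count or its row- and column-corrected plate score outside the 99.7% band of the plate's sample wells, on either side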
M1 antag: antagonists of rat M1 muscarinic receptor; CHO-M1 cells, Fluo-4 calcium, ACh EC80 antagonist mode; stronger effect = lower value; B-score at 10 µM; actives 3.4% (n = 64,000); AID 628, 2007;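 active means calcium fluorescence response, raw or row-and-column corrected B-score, differing from the plate sample mean either way at a set confidence level, mostly lower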
BAP1 block: inhibitors of BAP1 deubiquitinase, primary screen, biochemical, Ub-AMC fluorescence, kinetic; calls only at 20 µM; Ubiquitin carboxyl-terminal hydrolase BAP1 (Homo sapiens), Q92560; AID 436, 2006; recombinant BAP1, Ub-AMC hydrolysis fluorescence kinetic; stronger effect = lower value; actives 0.48% (n = 72,000);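 active means activity remaining at or below 50% of control, provided the compound also passes the data quality filters; inactive means the rest, including low values that fail the filters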;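 further: 100% = DMSO wells rate and 0% = substrate alone blank rate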
HEK293 NFkB inh: inhibitors of PMA/ionomycin-induced NF-kB reporter, primary screen, antigen receptor NF-kB inhibitor project, cell-based, HEK-293 luciferase reporter, luminescence | HEK-293 NF-kB luciferase reporter | inhibition, % at 3 µM | actives 0.21% (n = 62,000);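 active means inhibition above the mean of all tested compounds plus 3 SD, cut at about 40% in these data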;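 further: 0% = stimulated DMSO wells and 100% = 10 µM reference inhibitor 5653914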
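Signal: luciferase luminescence; Material: HEK-293 cells with stable firefly luciferase reporter driven by four HIV NF-kB elements; Probe or stimulus: PMA with ionomycin; Replication: tested once; Times: 1 h compound pretreatment, then 16 h stimulation at 37 °C, 5% CO2; Benchmarks: DMSO and 10 µM reference inhibitor; Evaluation: per-plate % inhibition versus controls.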
DAT uptake mod: changed hDAT dopamine uptake under cocaine IC80, either direction, primary screen, cocaine antagonist project, cell-based, LLC-PK1 hDAT, [14C]-dopamine uptake, MLSMR; Sodium-dependent dopamine transporter (Homo sapiens), Q01959; LLC-PK1 hDAT cells, [14C]-dopamine uptake with cocaine IC80; actives deviate in either direction; B-score at 10 µM; actives 1.3% (n = 110,000);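 active means Z score or B-score, a plate-position-corrected score, falls beyond the plate's 99.7% confidence bounds, in either direction; inactive means both scores lie inside the 99.7% bounds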;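 further: scored against the spread of the other compound wells on the same plate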
* marks the source's active call; other numbers are inactive results. This is a sample that favours compounds with a hit; in the whole collection about 7.2% have one here.

Cn1nc(OC(=O)Nc2ccc(Cl)cc2)cc1C(F)(F)F was read as DAT uptake mod -2.9*.
CCN(CC)CCNS(=O)(=O)c1cccc2nsnc12 was read as BAP1 block inactive.
`C/C(=N\OC(=O)c1ccc(Cl)cc1)c1nccs1` gave DAT uptake mod -2.8*.
Screening COc1cc(-c2nnc3sc(-c4cccs4)nn23)cc(OC)c1OC returned M1 ag 2, D1 mod 1, M1 antag -0.54, BAP1 block inactive, HEK293 NFkB inh 20 and DAT uptake mod -0.22.
COc1ccc(-c2nn3c(-c4cccc(C)c4)nnc3s2)cc1OC was read as M1 ag 0.28, D1 mod 17*, M1 antag 0.53, BAP1 block inactive, HEK293 NFkB inh 14 and DAT uptake mod -0.26.
For COc1ccc(-c2nnc(SCc3nc4ccccc4s3)n2C(C)C)cc1 the results were DAT uptake mod 3.9*.
O=C(Nc1ccccc1)c1cc(N2CCOCC2)nc2ccccc12 was read as M1 ag 0.42, M1 antag -0.061, BAP1 block inactive and DAT uptake mod -0.8.
COc1ccc(OCC(=O)NC2CCCCCCCCCCC2)cc1 was read as BAP1 block inactive.
For COC(=O)C(C)n1cnc2c(nnn2-c2ccc(OC)cc2)c1=O (stereo not given) the results were M1 ag -0.3, D1 mod 0.85, M1 antag 0.62, BAP1 block inactive, HEK293 NFkB inh 15 and DAT uptake mod -1.5.
Screening CC(C)OC(=O)C(C)Oc1ccc(C(=O)NCCc2ccccc2)cc1 (stereo not given) returned DAT uptake mod -7.1*.
Screening CC(C)C(=O)Nc1cccc(NC(=O)CCN2C(=O)c3ccccc3S2(=O)=O)c1 returned M1 ag 0.51, D1 mod 0.69, M1 antag 1.4*, BAP1 block inactive, HEK293 NFkB inh 6 and DAT uptake mod 0.35.
`N#Cc1c(NC(=O)c2ccc(Br)o2)n(-c2ccccc2)c2nc3ccccc3nc12` gave M1 ag 42*, D1 mod 1.6, M1 antag -0.75, BAP1 block inactive and HEK293 NFkB inh 21.
c1ccc2c(c1)N1CCN=C1N2CCN1CCCCC1 was read as M1 ag 0.12, D1 mod 1, M1 antag -0.82, BAP1 block inactive, HEK293 NFkB inh 10 and DAT uptake mod 0.69.
CC(O)c1nc2ccccc2n1Cc1nnc(-c2ccc(Cl)cc2)o1 (stereo not given) was read as M1 ag -1, D1 mod -4.6*, M1 antag 0.077, BAP1 block inactive, HEK293 NFkB inh 10 and DAT uptake mod 0.025.
Screening CCn1c(N2CCN(CC(=O)c3ccc(OC)cc3)CC2)nc2ccccc21 returned M1 ag 0.55, D1 mod -0.8, M1 antag -0.008, BAP1 block inactive, HEK293 NFkB inh 19 and DAT uptake mod -7.6*.
`CCCn1c(SCC(=O)Nc2ccc3c(c2)OCO3)nc2c1c(=O)n(C)c(=O)n2C` gave M1 ag -0.17, D1 mod 4.8*, M1 antag -0.66, BAP1 block inactive, HEK293 NFkB inh 13 and DAT uptake mod -0.71.
For Fc1ccc(C2=Nn3c(nnc3-c3n[nH]c4c3CCC4)SC2)cc1 the results were M1 ag -0.12, D1 mod -3*, M1 antag 0.24, BAP1 block inactive, HEK293 NFkB inh 30 and DAT uptake mod 1.1.
For CCc1ccc(C(=O)N2CCCC2)s1 the results were M1 ag 0.16, D1 mod 0.25, M1 antag -0.44, BAP1 block inactive, HEK293 NFkB inh 11 and DAT uptake mod 0.037.
Cc1ccc(O)c(NC(=O)c2ccco2)c1 was read as M1 ag 1.7, M1 antag 0.7, BAP1 block inactive, HEK293 NFkB inh -12 and DAT uptake mod 1.4.
`Cc1ccc(-n2nc3c(c2NC(=O)C2CC2)CSC3)c(C)c1` gave BAP1 block inactive.
For Cc1nn(-c2ccccc2)c2sc(C(=O)OCn3nnc4ccccc4c3=O)cc12 the results were M1 ag 0.4, D1 mod 1.6, M1 antag 0.29, BAP1 block active and HEK293 NFkB inh 8.
Screening CC1CCc2c(C(=O)NCC3CCCO3)csc2C1 (stereo not given) returned M1 ag 1.1, D1 mod -0.042, M1 antag -0.13, BAP1 block inactive, HEK293 NFkB inh 10 and DAT uptake mod -0.018.
Screening CN=CC1=C(O)c2ccccc2C1=O returned M1 ag -0.27, M1 antag 0.014, BAP1 block inactive, HEK293 NFkB inh -4 and DAT uptake mod 1.5.
`Cc1cc(N2CCN(c3ccccc3)CC2)nc(-c2ccccc2)n1` gave M1 ag -2.6, D1 mod 0.37, M1 antag -0.79, BAP1 block inactive, HEK293 NFkB inh 0 and DAT uptake mod -0.63.
`O=S(=O)(Nc1ccc2c(c1)OCCO2)c1ccc2c(c1)OCCO2` gave BAP1 block inactive.
COc1ccc(Nc2nc(N3CCCC3)c3ccccc3n2)cc1 was read as M1 ag -0.89, D1 mod -6.9*, M1 antag -0.21, HEK293 NFkB inh 16 and DAT uptake mod 0.61.
For CCOc1ccc(NC(=O)C(C)SC(N)=O)cc1 (stereo not given) the results were M1 ag -0.25, D1 mod -2.6*, M1 antag -0.5, BAP1 block inactive, HEK293 NFkB inh 14 and DAT uptake mod -0.15.
`O=c1c2cccc3c(N4CCOCC4)ccc(c32)c2nc3ccccc3n12` gave M1 ag 7.2*, D1 mod -1, M1 antag -0.27, BAP1 block inactive and HEK293 NFkB inh 5.
For N#CC1=C(N)SC(N)=C(C#N)C1Cc1ccccc1 the results were M1 ag -1.6, D1 mod 2, M1 antag 0.34, BAP1 block inactive, HEK293 NFkB inh 4 and DAT uptake mod -2.2.
Screening COc1ccc(C(=O)N(Cc2ccco2)C(C(=O)NC2CCCC2)c2ccc(O)cc2)cc1OC (stereo not given) returned M1 ag 2.6*, D1 mod 0.17, M1 antag -1.3, BAP1 block inactive, HEK293 NFkB inh 8 and DAT uptake mod -0.69.
Screening Cc1nc(SC2CC(=O)N(c3cc(Cl)cc(Cl)c3)C2=O)nc2c1CCCC2 (stereo not given) returned DAT uptake mod 0.6.
Cc1ccc(C)c(S(=O)(=O)n2ccnc2)c1 was read as BAP1 block inactive.
Clc1ccccc1-c1nnc2sc(-c3ccncc3)nn12 was read as M1 ag 0.022, D1 mod 4.1, M1 antag 0.68, BAP1 block inactive, HEK293 NFkB inh 0 and DAT uptake mod -0.81.
`CN1C(=O)CC(N2CCN(C(=O)CN3CCCC3)CC2)C1=O` (stereo not given) gave D1 mod -2.7*, BAP1 block inactive, HEK293 NFkB inh 10 and DAT uptake mod 0.25.

Assay outcomes (PubChem)
